Laboratory results from ChEMBL document CHEMBL1143838, “Candida albicans and Candida dubliniensis respond differently to echinocandin antifungal agents in vitro” (2007).

Columns and labels:
Format in all cases: functional
[1] = system: Candida albicans; assay: Antifungal activity against Candida albicans NCPF6525 after 24 hrs by EUCAST test
Outline: (§1)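 EUCAST broth microdilution with aqueous doubling dilutions of drug. Inoculum grown overnight at 30°C in NGY, then added to MOPS-buffered RPMI 1640 with 2% glucose at an initial 10^5 yeasts/ml. Incubated 35°C for 24 h. MICs taken from triplicate spectrophotometric dose-response data as 50% and 80% growth-reduction endpoints.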

[2] = system: Candida albicans; assay: Antifungal activity against Candida albicans T28 after 24 hrs by CLSI M27-A test
Outline: (§2)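 CLSI M27-A broth microdilution with aqueous doubling dilutions of drug. Inoculum grown overnight at 30°C in NGY medium, then added to MOPS-buffered RPMI 1640 at an initial 10^3 yeasts/ml. Incubated 35°C for 24 h. MIC read visually as the lowest concentration giving a marked decrease in visible growth; paradoxical or trailing growth noted.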

[3] = system: Candida albicans; assay: Antifungal activity against Candida albicans T28 after 24 hrs by EUCAST test; outline: as §1
[4] = system: Candida albicans; assay: Antifungal activity against Candida albicans T32 after 24 hrs by CLSI M27-A test; outline: as §2
[5] = system: Candida albicans; assay: Antifungal activity against Candida albicans SC5314 after 24 hrs by CLSI M27-A test; conditions: SC5314, 24 h; outline: as §2
[6] = system: Candida albicans; assay: Antifungal activity against Candida albicans SC5314 after 24 hrs by EUCAST test; conditions: SC5314, 24 h; outline: as §1
[7] = system: Candida albicans; assay: Antifungal activity against Candida albicans SCS68858 after 24 hrs by CLSI M27-A test; outline: as §2
[8] = system: Candida albicans; assay: Antifungal activity against Candida albicans AM2003/0083 after 24 hrs by CLSI M27-A test; outline: as §2
[9] = system: Candida albicans; assay: Antifungal activity against Candida albicans B06-341 after 24 hrs by CLSI M27-A test; outline: as §2
[10] = system: Candida albicans; assay: Antifungal activity against Candida albicans HK04M102095 after 24 hrs by CLSI M27-A test; outline: as §2
[11] = system: Candida albicans; assay: Antifungal activity against Candida albicans JIMS101103 after 24 hrs by EUCAST test; outline: as §1
[12] = system: Candida albicans; assay: Antifungal activity against Candida albicans JIMS132203 after 24 hrs by CLSI M27-A test; outline: as §2
[13] = system: Candida albicans; assay: Antifungal activity against Candida albicans JIMS132203 after 24 hrs by EUCAST test; outline: as §1
[14] = system: Candida albicans; assay: Antifungal activity against Candida albicans JIMS146204 after 24 hrs by CLSI M27-A test; outline: as §2
[15] = system: Candida albicans; assay: Antifungal activity against Candida albicans JIMS146204 after 24 hrs by EUCAST test; outline: as §1
[16] = system: Candida albicans; assay: Antifungal activity against Candida albicans NCPF6525 after 24 hrs by CLSI M27-A test; outline: as §2
[17] = system: Candida albicans; assay: Antifungal activity against Candida albicans NR3 after 24 hrs by CLSI M27-A test; outline: as §2
[18] = system: Candida albicans; assay: Antifungal activity against Candida albicans T26 after 24 hrs by CLSI M27-A test; outline: as §2
[19] = system: Candida albicans; assay: Antifungal activity against Candida albicans T26 after 24 hrs by EUCAST test; outline: as §1
[20] = system: Candida albicans; assay: Antifungal activity against Candida albicans Y109 after 24 hrs by CLSI M27-A test; outline: as §2
[21] = system: Candida albicans; assay: Antifungal activity against Candida albicans Y109 after 24 hrs by EUCAST test; outline: as §1
[22] = system: Candida dubliniensis; assay: Antifungal activity against Candida dubliniensis 81/060 after 24 hrs by EUCAST test; outline: as §1
[23] = system: Candida dubliniensis; assay: Antifungal activity against Candida dubliniensis 90/033 after 24 hrs by EUCAST test; outline: as §1
[24] = system: Candida dubliniensis; assay: Antifungal activity against Candida dubliniensis 910Aa after 24 hrs by CLSI M27-A test; outline: as §2
[25] = system: Candida dubliniensis; assay: Antifungal activity against Candida dubliniensis 910Aa after 24 hrs by EUCAST test; outline: as §1
[26] = system: Candida dubliniensis; assay: Antifungal activity against Candida dubliniensis KR after 24 hrs by EUCAST test
Outline: (§3)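 Yeasts were grown overnight at 30°C in NGY, then inoculated at 10^5 yeasts/ml initial concentration into MOPS-buffered RPMI 1640 with 2% glucose containing aqueous doubling dilutions of drug. Plates were held at 35°C for 24 h. MICs came from triplicate spectrophotometric dose-response data at 50% and 80% growth-reduction endpoints. Trailing meant a >100-fold gap between these endpoints; paradoxical meant regrowth ≥5% above the curve minimum.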

[27] = system: Candida dubliniensis; assay: Antifungal activity against Candida dubliniensis Leic875 after 24 hrs by CLSI M27-A test
Outline: (§4)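 Broth microdilution with echinocandins as aqueous doubling dilutions. Yeasts were grown overnight at 30°C in NGY and seeded at 10^3 yeasts/ml initial concentration in MOPS-buffered RPMI 1640, then incubated at 35°C for 24 h. The MIC was read visually as the lowest concentration giving a marked decrease in visible growth; paradoxical or trailing growth was noted.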

[28] = system: Candida dubliniensis; assay: Antifungal activity against Candida dubliniensis Leic875 after 24 hrs by EUCAST test; outline: as §3
[29] = system: Candida dubliniensis; assay: Antifungal activity against Candida dubliniensis Leic952 after 24 hrs by CLSI M27-A test; outline: as §4
[30] = system: Candida dubliniensis; assay: Antifungal activity against Candida dubliniensis SCS17154969-2 after 24 hrs by CLSI M27-A test; outline: as §4
[31] = system: Candida dubliniensis; assay: Antifungal activity against Candida dubliniensis SCS59662 after 24 hrs by CLSI M27-A test; outline: as §4
[32] = system: Candida dubliniensis; assay: Antifungal activity against Candida dubliniensis SCS59662 after 24 hrs by EUCAST test; outline: as §3
[33] = system: Candida dubliniensis; assay: Antifungal activity against Candida dubliniensis SCS65875C after 24 hrs by EUCAST test; outline: as §3
[34] = system: Candida dubliniensis; assay: Antifungal activity against Candida dubliniensis B71507 after 24 hrs by CLSI M27-A test; outline: as §4
[35] = system: Candida dubliniensis; assay: Antifungal activity against Candida dubliniensis B71507 after 24 hrs by EUCAST test; outline: as §3
[36] = system: Candida dubliniensis; assay: Antifungal activity against Candida dubliniensis IK after 24 hrs by EUCAST test; outline: as §3
[37] = system: Candida dubliniensis; assay: Antifungal activity against Candida dubliniensis J930936 after 24 hrs by CLSI M27-A test; outline: as §4
[38] = system: Candida dubliniensis; assay: Antifungal activity against Candida dubliniensis J930936 after 24 hrs by EUCAST test; outline: as §3
[39] = system: Candida dubliniensis; assay: Antifungal activity against Candida dubliniensis SCSBB417709 after 24 hrs by EUCAST test; outline: as §3
[40] = system: Candida dubliniensis; assay: Antifungal activity against Candida dubliniensis ST after 24 hrs by EUCAST test; outline: as §3
[41] = system: Candida parapsilosis; assay: Antifungal activity against Candida parapsilosis ATCC 22019 after 24 hrs by CLSI M27-A test; conditions: Lodderomyces parapsilosis, ATCC 22019, 24 h; outline: as §4
[42] = system: Candida parapsilosis; assay: Antifungal activity against Candida parapsilosis ATCC 22019 after 24 hrs by EUCAST test; conditions: Lodderomyces parapsilosis, ATCC 22019, 24 h; outline: as §3
[43] = system: Pichia kudriavzevii; assay: Antifungal activity against Candida krusei ATCC 6258 after 24 hrs by EUCAST test; conditions: ATCC 6258, 24 h; outline: as §3
[44] = system: Pichia kudriavzevii; assay: Antifungal activity against Candida krusei ATCC 6258 after 24 hrs by CLSI M27-A test; conditions: ATCC 6258, 24 h
Outline: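 Broth microdilution per CLSI M27-A. Drugs were prepared as aqueous doubling dilutions. Inoculum was grown overnight at 30°C in neopeptone-yeast extract-glucose medium, then added to MOPS-buffered RPMI 1640 at an initial 10^3 yeasts/ml. Plates were incubated at 35°C for 24 h. MIC was read visually as the lowest concentration giving a marked decrease in visible growth.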

Measured: MIC50

CC[C@H](C)C[C@H](C)CCCCCCCCC(=O)N[C@H]1C[C@@H](O)[C@@H](NCCN)NC(=O)[C@@H]2[C@@H](O)CCN2C(=O)[C@H]([C@H](O)CCN)NC(=O)[C@H]([C@H](O)[C@@H](O)c2ccc(O)cc2)NC(=O)[C@@H]2C[C@@H](O)CN2C(=O)[C@H]([C@@H](C)O)NC1=O [CASPOFUNGIN]
1 µg/mL: [1] | [41] | [42] | [44]
0.13 µg/mL: [3] | [9] | [16]
0.25 µg/mL: [2] | [4] | [6] | [11] | [13] | [15] | [22] | [25] | [26] | [28] | [36] | [38] | [39]
8 µg/mL: [17] | [18] | [33] | [35]
16 µg/mL: [19] | [23]
4 µg/mL: [20]
0.5 µg/mL: [5] | [7] | [8] | [10] | [12] | [14] | [24] | [27] | [29] | [30] | [31] | [32] | [34] | [37] | [40]
2 µg/mL: [21] | [43]
